# NPY2 pot ag – human NPY-Y2 potentiation or agonism, primary screen. P49146. cells expressing NPY-Y2, potentiator/agonist read-out. activation, % at 3.6 µM. 220,000 tested, 0.45% active; in the data active = activation above about 27%;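 also: cells stimulated with NPY near EC25 plus isoproterenol at EC100; 0% = vehicle plus submaximal agonist and 100% = vehicle plus saturating agonist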
# NPY Y1 blocker – NPY-Y1 (human) receptor antagonism; 200,000 tested, 1% active; inhibition, % at 3.6 µM; HEK293-CNG Y1 cells, membrane potential fluorescence; NPY at EC95, then isoproterenol;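 active = inhibition above the campaign mean inhibition of all tested compounds plus 3 SD, cut at about 20% in these data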;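 also: 0% = DMSO wells given NPY plus isoproterenol and 100% = isoproterenol alone without NPY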
# Target sequence (P25929 whole entry, looked up): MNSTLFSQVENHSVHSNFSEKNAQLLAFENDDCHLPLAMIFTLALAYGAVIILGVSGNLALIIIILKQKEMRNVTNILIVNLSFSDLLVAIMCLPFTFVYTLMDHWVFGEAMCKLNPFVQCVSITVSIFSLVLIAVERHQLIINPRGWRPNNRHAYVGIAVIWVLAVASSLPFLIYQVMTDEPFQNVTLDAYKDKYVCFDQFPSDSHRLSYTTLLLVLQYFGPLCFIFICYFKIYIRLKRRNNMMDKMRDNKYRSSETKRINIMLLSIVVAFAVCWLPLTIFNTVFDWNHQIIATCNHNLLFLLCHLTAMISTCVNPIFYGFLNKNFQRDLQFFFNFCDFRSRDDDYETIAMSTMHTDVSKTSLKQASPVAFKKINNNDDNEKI
#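 Material: HEK293 cells with Y1 receptor plus CNG channel; times: compound incubation 1 h at room temperature, readout 45 min post-stimulation; signal: fluorescence, membrane potential probe; read-out basis: fluorescence ratio normalized to % inhibition between controls; benchmarks: full-block control isoproterenol-only wells, zero-block control NPY plus isoproterenol wells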
# RAM inhibit – yeast RAM network inhibition; S. cerevisiae dse1pr::URA3 reporter, 5-FOA growth OD615, 2 d; analog-sensitive cbk1-as2 kinase mutant strain; inhibition, % at 50 µM; 190,000 tested, 1.8% active;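 active = inhibition above a set limit, 3 SD over mean compound inhibition, cut at about 8.4% in these data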;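 also: 0% = DMSO-only wells with no growth and 100% = 10 µM 1-NA-PP1 full growth; inhibition rescues growth on 5-FOA so higher OD means more RAM inhibition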
# Insulin prom inh – TRM-6 insulin promoter activity inhibition; TRM-6 cells, insulin promoter-eGFP reporter, imaging; reporter expression induced with tamoxifen; inhibition, % at 2 µM; 130,000 tested, 0.9% active;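 active = inhibition above the mean plus 3 SD, with well images judged a real hit on visual review, cut at about 60% in these data, passing the limit was not always enough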
# NPY Y2 blocker – antagonists of human neuropeptide Y receptor Y2; NPY-Y2 expressing cells, antagonist mode; 140,000 tested, 0.99% active; inhibition, % at 2.7 µM; P49146; in the data active = inhibition above about 17%;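 also: 0% = vehicle with agonist challenge and 100% = reference antagonist with challenge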
# NPY1 pot ag – potentiates or activates human NPY-Y1 receptor; P25929; NPY-Y1 expressing cells, potentiator/agonist activation; activation, % at 3.6 µM; 220,000 tested, 0.37% active; AID 1304; in the data active = activation above about 33%, passing the limit was not always enough;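 also: cells stimulated with NPY at EC10 then isoproterenol at EC100; 0% = low agonist plus stimulus and 100% = saturating agonist plus stimulus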
# * hit, by the source's call; · = not tested or not shown. Sampled rows, rich in hits. Any-hit rate of the full collection: about 3.8%.
SMILES,NPY2 pot ag,NPY Y1 blocker,RAM inhibit,Insulin prom inh,NPY Y2 blocker,NPY1 pot ag
Cn1c(N)c(S(=O)(=O)c2ccc(Br)cc2)c2nc3ccccc3nc21,24,-5,9.7*,·,-2,21
Cc1ccc(N2CC(C(=O)Nc3nnc(SCC(=O)Nc4nc(C)cs4)s3)CC2=O)cc1 (centres undefined),3,-3,6,-56,3,-6
O=C(N1CCN(c2cccc(Cl)c2)CC1)C1(c2cccs2)CCOCC1,3,11,0,-19,7,26
O=C(Cn1c(=O)c(=O)n(Cc2ccccc2)c2ccc(Cl)cc21)NCC1CCCO1 (centres undefined),7,-2,4,39,·,-2
Cc1ccc(NC(=O)Nc2ccccc2C(=O)NCc2ccccc2)cc1,-3,8,5,14,3,-24
O=C(O)c1cccc(COc2ccc3c(c2)CCC3)c1,-7,·,·,·,·,-5
CCOC(=O)c1c(C)nc(-c2ccccc2)nc1NC(=O)CC,-2,14,4,71*,5,1
CCC(C)Nc1nc2c(C)cccn2c(=O)c1C=Nc1ccc(OC)cc1 (centres undefined),4,5,2,-41,·,13
c1ccc(CSc2nnc(-c3sccc3-n3cccc3)o2)cc1,-23,14,8.7*,2,7,-12
COc1ccc(-c2nc(CSCC(=O)N3CCc4ccccc43)c(C)o2)cc1OC,2,1,5,-257,1,15
CCOC(=O)C1(P(=O)(c2ccc(Cl)cc2)c2ccc(Cl)cc2)CCC1,-45,28*,2,-30,27*,-18
CCOc1cc(/C=N/N=C2/NC(=O)C(CC(=O)O)S2)ccc1OCc1ccccc1Cl (centres undefined),-9,4,4,-43,·,-2
COc1cccc(C(=O)NCc2ccc3c(c2)cc(C)n3C)c1,-5,-1,10*,12,·,-2
O=C(CCN1CCCCC1)c1ccccc1,-4,5,2,14,4,-13
O=C(/C=C/c1ccccc1)c1ccccc1,7,-5,0,41,2,6
COC(=O)c1cc(C(=O)c2ccccc2)n2c(=O)/c(=C\N(C)C)sc12,18,·,·,·,·,13
Cc1nn2c(NC(C)C)c3c(nc2c1-c1ccccc1)CCC3,-27,·,·,·,·,8
CCOC(=O)CSc1ccc(S(=O)(=O)N2CCC(C)CC2)cc1[N+](=O)[O-],5,8,11*,-17,-2,15
O=C(c1ccc(Cl)c(Cl)c1)N1CCC(=O)N(C(COCc2cccc(Cl)c2)Cc2ccccc2)CC1 (centres undefined),-6,8,10*,-41,7,-44
Cc1cccc(Cc2cnc(NC(=O)c3ccc(C)o3)s2)c1,-7,0,8.8*,25,4,-31
COc1ccc([C@H]2[C@H](C(=O)C(C)(C)C)N3N=Cc4ccccc4C3[C@]23N=C(c2ccccc2)OC3=O)cc1 (some centres undefined),6,27*,3,23,1,13
O=C(CSc1nnc(COc2ccccc2)o1)c1ccccc1,-25,7,6,-38,8,-12
CCC(NS(=O)(=O)c1ccc(C)cc1)C(=O)Nc1ccc(NC(C)=O)cc1 (centres undefined),1,7,1,35,-1,-1
CCOC(=O)Cc1cc(=O)n2[nH]c(C(C)(C)C)cc2n1,-1,·,·,·,·,-2
O=C(NCC1COc2ccccc2O1)C1CCC(CNc2c(N3CCCCC3)c(=O)c2=O)CC1 (centres undefined),·,·,1,·,·,·
SMILES,NPY2 pot ag,NPY Y1 blocker,RAM inhibit,Insulin prom inh,NPY Y2 blocker,NPY1 pot ag
O=C(NC1CCCCCCC1)C1CCCN(S(=O)(=O)c2cnc[nH]2)C1 (centres undefined),42*,2,1,·,0,5
c1ccc2c(c1)NC(c1ccncc1)n1c-2nc2ccccc21 (centres undefined),-9,-4,1,78*,7,-13
COC(=O)c1nn(-c2ccccc2)c2nnc(Cc3ccc(C)cc3)c(=O)n12,-2,3,4,2,1,0
CCOC(=O)C1=C(O)/C(=C/c2ccc(OCC(=O)O)c(OCC)c2)SC1=Nc1ccccc1,-16,-2,10*,36,·,-7
Cc1cc(C)c(S(=O)(=O)Nc2ccc(O)c(Sc3ncn[nH]3)c2)c(C)c1,6,9,2,-38,1,4
COCCNC(=O)CSc1cc(=O)n(C)c2cc(Cl)ccc12,-15,-1,1,27,·,3
O=C(c1cc2ccccc2oc1=O)N1CCN(c2ncccn2)CC1,15,-2,1,79*,1,-3
C/C(=N\Nc1cccc(Cl)c1)c1ccncc1,40*,-12,0,·,·,39*
CCOC(=O)N1CCC2(CC1)C(C#N)=C(N)OC1=C2C(=O)CC(C)C1 (centres undefined),-1,1,1,44,1,13
O=C(CN1C(=O)/C(=C\C=C\c2ccccc2)SC1=S)Nc1ccc(F)cc1,6,0,9.7*,-11,1,0
COc1cccc(CNc2cc(CSc3ccc(Cl)cc3)nc(C)n2)c1,-12,21*,0,-50,21*,-58
O=C(Nc1ccccc1)C1=C[C@H](c2ccc3c(c2)OCO3)C[C@H](OCc2ccc(CO)cc2)O1,-21,6,9.4*,·,·,-21
COc1cccc(-c2nc(CSCC(=O)N3CCc4ccccc43)c(C)o2)c1,-7,2,8.8*,9,3,-7
CON/C=C(\C=Nc1ccc(Cl)cc1)c1ncc(C(F)(F)F)cc1Cl,3,1,11*,19,-1,0
Clc1ccc2nncn2n1,7,5,1,-25,·,14
COCCCn1cnc2oc3nc4ccccc4nc3c2c1=O,11,5,2,57,3,4
c1ccc(CNc2nc(-c3cccs3)nc3ccccc23)nc1,17,-1,0,92*,·,11
CCc1nc2oc3cc(OC)ccc3c(=O)c2c(=O)n1Cc1ccccc1,-17,2,0,67*,5,5
Cc1ccc2c(c1)N(CC(=O)NC1CCC(C)CC1)C(=O)CO2 (centres undefined),1,4,-1,-46,5,-11
CCn1cc([N+](=O)[O-])c(C(=O)N2N=C(c3ccc4ccccc4c3)CC2c2ccccc2O)n1 (centres undefined),13,-5,2,56,1,0
Nc1c(S(=O)(=O)c2cccs2)c2nc3ccccc3nc2n1Cc1cccs1,13,-8,9.1*,62,-2,11
Clc1ccc2nc3ccccn3c2c1,10,-10,-1,68,5,24
CCOc1ccc(NC(=O)c2cnccn2)cc1,9,5,1,94*,3,-22
Cc1[nH]nc2c1C(c1ccc(N(C)C)cc1)C1=C(CC(C)(C)CC1=O)N2 (centres undefined),-22,20*,1,·,·,-2

# Screens deposited in PubChem by several laboratories.
